Sampled rows, rich in hits. Any-hit rate of the full collection: about 0.55%.
TRPML3 agonist: human mucolipin-3 channel agonism | Q8TDD5 | HEK293 TRPML3-YFP, Fluo-8 calcium fluorescence; 100% = the carbachol control signal | activation, % at 3 µM | 220,000 compounds, 0.29% hits | AID 1448;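 active means activation above its plate's cutoff, the mean activation of the plate's test wells plus 3 SD, cut at about 12% in these data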;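 further: 0% = DMSO only wells and 100% = carbachol wells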
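Test system: HEK293 cells stably carrying human TRPML3-YFP; Doses: single dose, 3 µM final nominal compound, 0.3% DMSO final; Schedule: dye loading 1 h 37 °C then 30 min ambient, 125 s read; Technique: Fluo-8 calcium fluorescence; Benchmarks: high control carbachol 87 µM, low control DMSO.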
OXTR agonist: human OXTR agonism | activation, % at 3 µM | 320,000 compounds, 0.32% hits | P30559 | AID 2435 | CHO-OTR cells, Fluo-8 calcium fluorescence; normalized: DMSO 0%, oxytocin 100%;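 active means activation above the mean of all tested compounds plus 3 SD, cutoff set per screening run, cut at about 20% in these data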;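 further: peak over basal fluorescence ratio from a 100 s FLIPR kinetic read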
OXTR potentiator: human OXTR potentiation | P30559 | CHO-OTR cells, Fluo-8 calcium fluorescence, potentiator mode; 0% = oxytocin EC15, 100% = EC100 | activation, % at 3 µM | 320,000 compounds, 0.061% hits | AID 2445;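 active means activation above that plate's cutoff, the mean activation of tested compounds plus 3 SD, cut at about 6.6% in these data, passing the limit was not always enough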;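 further: 100% uses oxytocin at 75 nM as the full agonist control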
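Material: human OTR in CHO cells. Compound: 3.0 µM, one dose. Timing: compound 6 min at room temperature before oxytocin, 100 s read. Evaluation: % activation of max/min ratio relative to oxytocin controls. Replication: single well per compound, singlicate. Signal: Fluo-8 calcium dye fluorescence.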
zfTRPN1 agonist: zebrafish TRPN1 (NompC) channel agonism; HEK293 zebrafish TRPN1-YFP, Fluo-8 calcium fluorescence; 100% = response to 87 µM carbachol; activation, % at 3 µM; 220,000 compounds, 0.18% hits;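 active means activation above its plate's cutoff, the mean activation of test wells on that plate plus 3 SD, cut at about 19% in these data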;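 further: 0% = DMSO alone and 100% = 87 µM carbachol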
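Control set: carbachol 87 µM as high control, DMSO as low control; system: HEK293 stable line with zebrafish TRPN1-YFP; read-out: % activation versus carbachol response; detection: intracellular calcium fluorescence with Fluo-8; doses: single test compound dose, 3 µM nominal, 0.3% DMSO; schedule: dye 1 h 37 °C plus 30 min RT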
V1R ag counter: activates human V1a receptor in oxytocin agonist counter-screen. 320,000 compounds, 0.25% hits. activation, % at 3 µM. P37288. CHO-V1R cells, Fluo-8 calcium fluorescence, agonist mode; 0% DMSO, 100% 3 nM vasopressin;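 active means activation above the mean activation of all tested compounds plus 3 SD, per screening run, cut at about 20% in these data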;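 further: signal is peak over basal fluorescence ratio across a 100 second FLIPR read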
Target sequence (P37288 whole entry, looked up): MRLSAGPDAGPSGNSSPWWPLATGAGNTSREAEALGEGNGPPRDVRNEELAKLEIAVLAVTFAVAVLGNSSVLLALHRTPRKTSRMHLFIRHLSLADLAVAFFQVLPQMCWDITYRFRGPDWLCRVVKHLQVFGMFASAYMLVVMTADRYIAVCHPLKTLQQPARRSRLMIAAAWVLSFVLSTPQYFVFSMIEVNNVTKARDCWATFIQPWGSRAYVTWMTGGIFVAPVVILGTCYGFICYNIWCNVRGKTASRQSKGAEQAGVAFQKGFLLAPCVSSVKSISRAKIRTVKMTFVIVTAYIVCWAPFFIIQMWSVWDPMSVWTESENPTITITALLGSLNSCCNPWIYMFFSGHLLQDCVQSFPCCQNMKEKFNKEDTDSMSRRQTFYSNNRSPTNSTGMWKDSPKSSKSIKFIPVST
OXTR agonist cf: confirmation of human oxytocin receptor agonists; activation, % at 3 µM; shares compounds with OXTR agonist; CHO-OTR cells, Fluo-8 calcium fluorescence, agonist; AID 434963; 390 compounds, 20% hits;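 active means mean activation above about 20% derived from the earlier single-dose screen, limit read from the data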;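 further: peak over minimum fluorescence ratio per well during a 100 second FLIPR read; 0% = DMSO alone and 100% = oxytocin high control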
V1R ag counter 3x: activates V1a receptor in oxytocin agonist counter-screen; shares compounds with OXTR agonist; activation, % at 3 µM; CHO-V1R cells, Fluo-8 calcium fluorescence; 390 compounds, 10% hits;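 active means mean activation over triplicate exceeds the hit threshold set in the earlier primary screen, cut at about 20% in these data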;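 further: peak over basal fluorescence ratio within a 100 second read; 0% = DMSO alone and 100% = 3 nM vasopressin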
OXTR pot confirm: confirmation of human oxytocin receptor potentiators; shares compounds with OXTR potentiator; CHO-OTR cells, Fluo-8 calcium fluorescence, potentiation; scaled from low-dose to maximal oxytocin; activation, % at 3 µM; 180 tested, under 10 active; AID 434985;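 active means mean percent activation over triplicates above a cutoff set from solvent-only control plates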;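 further: compounds tested in the presence of an EC15 dose of oxytocin; 0% = EC15 oxytocin with DMSO and 100% = EC100 oxytocin with DMSO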
The depositor's hits bear a star; nt = no result given.

SMILES | TRPML3 agonist | OXTR agonist | OXTR potentiator | zfTRPN1 agonist | V1R ag counter | OXTR agonist cf | V1R ag counter 3x | others
O=C(NC(Nc1nc2ccc([N+](=O)[O-])cc2s1)(C(F)(F)F)C(F)(F)F)c1cccnc1 | 10 | 17 | -12 | 18 | 14 | nt | nt
O=C(CN1CCN(CC(=O)Nc2ccc(OCc3ccccc3)cc2)CC1)Nc1ccc(F)cc1 | 2 | 21* | -12 | 1 | 15 | 9 | 9
CCc1ccc2c(c1)C(O)(CC(=O)c1cccs1)C(=O)N2 (centres undefined) | 1 | 1 | -8 | 0 | 0 | nt | nt
C#CCOCCOCCOCCNc1nc(N2CCOCC2)nc(N2CCN(C(=O)CCCCCCCCCCNC(=O)[C@@H]([C@H](C)CC)n3cc(CCCCCN)nn3)CC2)n1 | nt | 0 | 1 | nt | 0 | nt | nt
Cc1ccccc1-c1cc(C(=O)Nc2sc(C(=O)OC(C)C)c(C)c2C#N)c2ccccc2n1 | 2 | 21* | -11 | 2 | 13 | 14 | 13
COc1ccc(/C=C/C(=O)NC(=S)NNC(=O)c2cccs2)cc1 | 1 | 26* | -35 | 1 | 17 | 6 | 8
CCCOc1ccc(C(=O)NNC(=S)NC(=O)c2cc(-c3ccc(Cl)cc3)nc3ccccc23)cc1 | 0 | 2 | -11 | -1 | 1 | nt | nt
O=C(Cc1ccccc1)NC(C(=O)O)C(O)c1ccc([N+](=O)[O-])cc1 (centres undefined) | nt | 1 | 2 | nt | 1 | nt | nt
Cc1cccc(Oc2ccc(NC(=O)C3=CC=CN4CCS(=O)(=O)N=C34)cc2)c1 | nt | 21* | -11 | nt | 7 | 11 | 3
Cc1ccc(C(=O)NC(=S)NNC(=O)c2ccccc2O)cc1 | nt | 22* | -23 | nt | 11 | 35* | 30*
CC1(c2nnc(Cc3ccccc3)o2)CC(c2cccc(Cl)c2)=NO1 (centres undefined) | nt | 3 | -5 | nt | 0 | nt | nt
CCn1c(=O)c(C(=O)Nc2ncccc2C)c(O)c2ccccc21 | 3 | 32* | -6 | 14 | 20 | 6 | 33*
O=C(CCc1cn(Cc2ccc(F)cc2)c2ccccc12)N1CCOCC1 | nt | 20* | -24 | nt | 5 | -1 | 0
CCOC(=O)c1cc2n(c1/N=C/N(C)C)-c1ccccc1C2=O | 1 | 24* | -11 | 1 | 15 | 26* | 33*
Cc1cc(C(=O)O)cc(S(=O)(=O)NNC(=O)c2cccs2)c1C | nt | 1 | 8 | nt | 1 | nt | nt
CS(=O)(=O)c1ccc(Cl)c(NC(=O)CSc2n[nH]c(-c3cccs3)n2)c1 | nt | 1 | -4 | nt | 1 | nt | nt
CN(C)CCNC(=O)Cn1nc(C(F)F)cc1C1CC1 | 1 | 0 | -5 | 0 | 1 | nt | nt
N#C/C(=C(/O)c1ccc(Cl)c([N+](=O)[O-])c1)c1nc2ccccc2[nH]1 | 3 | 26* | -6 | 10 | 8 | 4 | 6
COc1ccc(CCn2c(-c3cc([N+](=O)[O-])cc([N+](=O)[O-])c3)nc3nc4ccccc4nc32)cc1 | 1 | 0 | 0 | -1 | 1 | nt | nt
COC(=O)C1=C(C)N(Cc2ccccc2)C(=NCc2cc(OC)c(OC)c(OC)c2)N[C@H]1c1cccc(F)c1 | nt | 21* | -8 | nt | 0 | 2 | 0
O=C(Oc1ccc(-c2cn3c(n2)SCC3)cc1)c1ccccc1 | 3 | 27* | -12 | 11 | 13 | 9 | 8
COc1cc(C(=O)NCc2cccnc2)ccc1OCC(=O)Nc1cccc(C(F)(F)F)c1 | nt | 23* | -8 | nt | 18 | 7 | 8
Cc1ccc(CNC(=O)Cn2nnc(C(=O)Nc3cccc(C)c3C)c2N)cc1 | nt | 2 | -6 | nt | 2 | nt | nt
CCOc1ccccc1Nc1nc(N)nc(CSc2nncn2C)n1 | 0 | 0 | 11* | 0 | 1 | nt | nt | OXTR pot confirm=-6
COc1ccc(NS(=O)(=O)c2ccc(-n3nnc4ccccc43)c([N+](=O)[O-])c2)cc1 | 2 | 24* | -11 | 8 | 8 | 13 | 8
SMILES | TRPML3 agonist | OXTR agonist | OXTR potentiator | zfTRPN1 agonist | V1R ag counter | OXTR agonist cf | V1R ag counter 3x | others
CC(=O)NC(Cc1ccc(C)cc1)C(=O)NC1CCN(c2ncccc2[N+](=O)[O-])CC1 (centres undefined) | 1 | 0 | 2 | -1 | -1 | nt | nt
CCOC(=O)c1c(C)nc2c(c1-c1cc(OC)c(OC)c(OC)c1)C(=O)c1ccccc1-2 | 0 | -2 | 11* | -2 | -1 | nt | nt | OXTR pot confirm=-8
Cc1ccc(-n2ncc3c(N4CCC(C(N)=O)CC4)ncnc32)c(C)c1 | 0 | 0 | 13* | -1 | -1 | nt | nt | OXTR pot confirm=-2
C/C(=N/O)c1cc(C(C)(C)C)c(O)c(C(C)(C)C)c1 | 0 | 21* | -12 | -1 | 9 | -1 | 3
C[C@H](CO)N1C[C@H](C)[C@@H](CN(C)S(=O)(=O)c2cccs2)Oc2ccc(NC(=O)Nc3ccccc3)cc2C1=O | nt | 3 | 15* | nt | 3 | nt | nt | OXTR pot confirm=-7
Cc1cc(C(c2ccc(O)cc2)c2cc(C)c(O)cc2C)c(C)cc1O | nt | 41* | -26 | nt | 18 | 40* | 26*
Cc1nc2c(c(=O)c3ccccc3n2C)c(=O)n1C1CCCCCC1 | 0 | 20* | -12 | 14 | 12 | 9 | 2
Cc1cc(-c2ccccc2C(=O)O)on1 | 1 | 0 | -13 | 0 | 0 | nt | nt
Cc1cc(C)n(-c2cc(C(C)(C)C)nc3c(-c4ccc(Cl)cc4)cnn23)n1 | 0 | 0 | 13* | 1 | 4 | nt | nt | OXTR pot confirm=7.8*
Nc1c(C=C2C=CC(=O)C=C2)c(=O)nc2sc(CC(=O)N3CCOCC3)nn12 | nt | 0 | -3 | nt | 1 | nt | nt
COC(=O)C1=C(C)N(Cc2ccccc2)C(=NCc2ccc(OC)cc2)N[C@H]1c1cccc(F)c1 | nt | 24* | -15 | nt | 20 | 7 | 2
NS(=O)(=O)c1ccc(CCNCc2cc(Cl)ccc2OCc2ccccc2)cc1 | nt | 22* | -23 | nt | 17 | 8 | 8
CN(C)Cc1c(O)ccc2ccccc12 | 1 | 2 | -2 | -2 | 0 | nt | nt
COc1ccc(N2C(=O)CSC2c2cccc(F)c2)cc1 (centres undefined) | nt | -1 | -17 | nt | 0 | nt | nt
COc1cccc(NS(=O)(=O)c2ccc3c(c2)CCN3C(C)=O)c1 | nt | 20* | -22 | nt | 14 | 9 | 9

Source: PubChem BioAssay (The Scripps Research Institute Molecular Screening Center)
